The test system of one series is Trypanosoma cruzi. The experiment in a line: Antitrypanosomal activity against nifurtimox-sensitive Trypanosoma cruzi Tulahuen CL2 infected in human MRC-5 SV2 cells assessed as inhibition of parasite growth measured after 7 days by spectrophotometric analysis. The note with it: Tulahuen CL2, MRC-5 SV2, 168 h. It is filed as functional, organism-based.
Series [1] in a line: Cytotoxicity against human MRC-5 SV2 cells assessed as reduction in cell growth measured after 3 days by resazurin dye based fluorometric analysis. To be noted: time 3 day.
Series [2] in a line: Selectivity index, ratio of CC50 for human MRC-5 SV2 cells to IC50 for antitrypanosomal activity against nifurtimox-sensitive Trypanosoma cruzi Tulahuen CL2 infected in human MRC-5 SV2 cells. To be noted: read-out: Ratio CC50/IC50. It is filed as toxicity, cell-based. The method in brief: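 Ratio of MRC-5SV2 CC50 (3-day resazurin assay) to IC50 against T. cruzi amastigotes in MRC-5SV2 cells (7-day CPRG assay).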

The next series relates to Leishmania infantum. The experiment in a line: Antileishmanial activity against amastigote form of Leishmania infantum MHOM/MA(BE)/67 infected in Swiss mouse peritoneal macrophages assessed as reduction in parasite growth treated at 2 hrs post-infection and measured after 5 days by Giemsa staining based microscopic analysis. It is filed as functional, organism-based. To be noted: MHOM/MA(BE)/67, Peritoneal macrophage. The method in brief:
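Swiss mouse peritoneal macrophages, harvested after 2-day potato-starch stimulation, infected 48 h after plating; compounds added 2 h post-infection.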

Series [3] is described as follows: Cytotoxicity against Swiss mouse peritoneal macrophages assessed as cell detachment, lysis and granulation measured after 5 days by microscopic analysis. The note with it: time 5 day. It is filed as cell-based, Peritoneal macrophage. The essentials:
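Scored within the Leishmania macrophage assay over 5 days: detachment, lysis and granulation judged semi-quantitatively by microscopy across at least 500 cells. CC50 derived from % reduction in normal cells versus untreated wells.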

Series [4] is described as follows: Selectivity index, ratio of CC50 for Swiss mouse peritoneal macrophages to IC50 for antileishmanial activity against amastigote form of Leishmania infantum MHOM/MA(BE)/67 infected in Swiss mouse peritoneal macrophages. It is filed as toxicity. To be noted: read-out: Ratio CC50/IC50. The method in brief: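 Ratio of macrophage CC50 to L. infantum amastigote IC50, both taken from the same 5-day macrophage assay.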

SMILES strings stand for the structures.

Turning to `Nc1ncnc2c1c(Br)nn2[C@@H]1O[C@H](CO)[C@@H](O)[C@H]1O`, the IC50 in the series on Trypanosoma cruzi amounted to 4.37 µM; in the series with Leishmania infantum it was 29.4 µM. The CC50 at 72 h in series [1] is over 64 µM. The selectivity ratio in series [2] was over 15; in series [4], over 2. For the same compound, the cytotoxic concentration (CC50) at 120 h in series [3] is over 64 µM.

`C=Cc1nn([C@@H]2O[C@H](CO)[C@@H](O)[C@H]2O)c2ncnc(N)c12`: the IC50 was over 64 µM with Trypanosoma cruzi and 12.7 µM in the series with Leishmania infantum. Besides, the CC50 at 72 h in series [1] was over 64 µM. In addition, in series [3], the CC50 at 120 h was 32 µM. In addition, in series [4], the selectivity ratio was 3.

Consider `NC(=O)c1nn([C@@H]2O[C@H](CO)[C@@H](O)[C@H]2O)c2ncnc(N)c12`, for which the IC50 in the series with Trypanosoma cruzi turned out to be 0.25 µM; in the series on Leishmania infantum it was 8.11 µM. In addition, in series [1], the CC50 at 72 h worked out at 0.25 µM. In addition, the selectivity ratio in series [2] and in series [4] was 1 each time. Moreover, the CC50 at 120 h in series [3] turned out to be 8 µM.

Consider `Nc1ncnc2c1c(-c1ccc(C(F)(F)F)cc1)nn2[C@@H]1O[C@H](CO)[C@@H](O)[C@H]1O`, for which the IC50 worked out at 6.34 µM in the series on Trypanosoma cruzi and 57 µM in the series with Leishmania infantum. Also, the cytotoxic concentration (CC50) at 72 h in series [1] was over 64 µM. Also, the selectivity ratio in series [2] is over 10; in series [4] it was over 1. Also, the CC50 at 120 h in series [3] was over 64 µM.

With `Nc1ncnc2c1c(Oc1ccccc1)nn2[C@@H]1O[C@H](CO)[C@@H](O)[C@H]1O`, the IC50 is over 64 µM with Trypanosoma cruzi and 32 µM in the series on Leishmania infantum. In addition, the CC50 at 72 h in series [1] is over 64 µM. The CC50 at 120 h in series [3] is over 64 µM. Also, in series [4], the selectivity ratio was over 2.

Take `Nc1ncnc2c1c(N)nn2[C@@H]1O[C@H](CO)[C@@H](O)[C@H]1O`: the IC50 came to 7.64 µM with Trypanosoma cruzi and 6.82 µM with Leishmania infantum. Also, in series [1], the CC50 at 72 h was found to be 23 µM. Besides, the values for the selectivity ratio in series [2] and in series [4] were 3 and 1, respectively. The CC50 at 120 h in series [3] stood at 8 µM.

With `Cc1nn([C@@H]2O[C@H](CO)[C@@H](O)[C@H]2O)c2ncnc(N)c12`, the IC50 came to 4.68 µM in the series on Trypanosoma cruzi and 32.7 µM in the series with Leishmania infantum. Moreover, the CC50 at 72 h in series [1] was found to be 57.5 µM. Besides, the figures for the selectivity ratio in series [2] and in series [4] were 12 and 1, respectively. Further, the cytotoxic concentration (CC50) at 120 h in series [3] was found to be 40 µM.

Regarding `Oc1ncnc2[nH]ncc12` [ALLOPURINOL], the IC50 in the series on Trypanosoma cruzi was determined as 9.75 µM; in the series with Leishmania infantum it was 3.51 µM. In addition, the CC50 at 72 h in series [1] is over 64 µM. Moreover, the selectivity ratio was over 7 in series [2] and over 18 in series [4]. The cytotoxic concentration (CC50) at 120 h in series [3] is over 64 µM.

Regarding `Nc1ncnc2c1c(Br)nn2[C@@H]1O[C@H](CO)[C@@H](F)[C@H]1O`, the IC50 with Trypanosoma cruzi is 1.06 µM; in the series on Leishmania infantum, 0.08 µM. Further, the CC50 at 72 h in series [1] was found to be 0.23 µM. The CC50 at 120 h in series [3] amounted to 0.13 µM. In addition, the selectivity ratio in series [4] was found to be 1.

Regarding `Nc1ncnc2c1c(C(=O)Nc1ccccc1)nn2[C@@H]1O[C@H](CO)[C@@H](O)[C@H]1O`, the IC50 was over 64 µM in the series on Trypanosoma cruzi and 32.5 µM in the series with Leishmania infantum. Moreover, the 50% cytotoxic concentration (CC50) at 72 h in series [1] is over 64 µM. In addition, the CC50 at 120 h in series [3] was 32 µM. Besides, the selectivity ratio in series [4] came out at 1.

As for `Nc1ncnc2c1c(-c1ccc(Cl)c(C(F)(F)F)c1)nn2[C@@H]1O[C@H](CO)[C@@H](O)[C@H]1O`, the IC50 with Trypanosoma cruzi was 43.8 µM; with Leishmania infantum it was over 64 µM. Moreover, the CC50 at 72 h in series [1] was over 64 µM. In series [2], the selectivity ratio was over 1. The half-maximal cytotoxic concentration (CC50) at 120 h in series [3] was over 64 µM.

Turning to `CNC(=O)c1nn([C@@H]2O[C@H](CO)[C@@H](O)[C@H]2O)c2ncnc(N)c12`, the IC50 with Trypanosoma cruzi was 4 µM; in the series with Leishmania infantum, over 64 µM. Moreover, the 50% cytotoxic concentration (CC50) at 72 h in series [1] was over 64 µM. The selectivity ratio in series [2] was found to be 16. The CC50 at 120 h in series [3] is over 64 µM.

For the compound `Nc1ncnc2c1c(C(F)(F)F)nn2[C@@H]1O[C@H](CO)[C@@H](O)[C@H]1O`, the values for the half-maximal inhibitory concentration (IC50) in the series on Trypanosoma cruzi and in the series with Leishmania infantum were 27 µM and over 64 µM, respectively. Further, the CC50 at 72 h in series [1] is 13.3 µM. Also, in series [2], the selectivity ratio was under 1. Besides, the cytotoxic concentration (CC50) at 120 h in series [3] was over 64 µM.

With `Cc1cc(Cl)ccc1-c1nn([C@@H]2O[C@H](CO)[C@@H](O)[C@H]2O)c2ncnc(N)c12`, the values for the 50% inhibitory concentration (IC50) in the series with Trypanosoma cruzi and with Leishmania infantum were 3.76 µM and over 64 µM, respectively. For the same compound, the CC50 at 72 h in series [1] is over 64 µM. In addition, in series [2], the selectivity ratio was over 17. In series [3], the CC50 at 120 h is over 64 µM.

Regarding `CNc1nn([C@@H]2O[C@H](CO)[C@@H](O)[C@H]2O)c2ncnc(N)c12`, the figures for the half-inhibitory concentration (IC50) in the series with Trypanosoma cruzi and with Leishmania infantum were over 64 µM and 50.8 µM, respectively. Moreover, the CC50 at 72 h in series [1] is over 64 µM. For the same compound, the half-maximal cytotoxic concentration (CC50) at 120 h in series [3] was over 64 µM. Moreover, in series [4], the selectivity ratio is over 1.

As for `Nc1ncnc2c1c(-c1ccc(Cl)cc1)nn2[C@@H]1O[C@H](CO)C[C@H]1O`, the IC50 is 1.04 µM in the series on Trypanosoma cruzi and over 64 µM in the series on Leishmania infantum. Besides, the half-maximal cytotoxic concentration (CC50) at 72 h in series [1] was over 64 µM. The selectivity ratio in series [2] is over 61. Further, the CC50 at 120 h in series [3] was over 64 µM.

As to `Cc1csc(-c2nn([C@@H]3O[C@H](CO)[C@@H](O)[C@H]3O)c3ncnc(N)c23)c1`, the IC50 is 32 µM in the series with Trypanosoma cruzi and over 64 µM in the series with Leishmania infantum. Also, in series [1], the cytotoxic concentration (CC50) at 72 h is over 64 µM. For the same compound, in series [2], the selectivity ratio was over 2. The CC50 at 120 h in series [3] was over 64 µM.

`N#Cc1ccc(-c2nn([C@@H]3O[C@H](CO)[C@@H](O)[C@H]3O)c3ncnc(N)c23)cc1`: the IC50 is 32 µM with Trypanosoma cruzi and over 64 µM in the series on Leishmania infantum. For the same compound, in series [1], the cytotoxic concentration (CC50) at 72 h was over 64 µM. In addition, in series [2], the selectivity ratio is over 2. Further, the 50% cytotoxic concentration (CC50) at 120 h in series [3] is over 64 µM.

For `Nc1ncnc2c1c(-c1ccc(F)cc1)nn2[C@@H]1O[C@H](CO)[C@@H](O)[C@H]1O`, the IC50 in the series with Trypanosoma cruzi is 3.36 µM; in the series with Leishmania infantum, over 64 µM. In series [1], the CC50 at 72 h was over 64 µM. For the same compound, in series [2], the selectivity ratio is over 19. In addition, in series [3], the 50% cytotoxic concentration (CC50) at 120 h was over 64 µM.

For the compound `Nc1ncnc2c1c(-c1ccc(OC(F)(F)F)cc1)nn2[C@@H]1O[C@H](CO)[C@@H](O)[C@H]1O`, the half-maximal inhibitory concentration (IC50) in the series with Trypanosoma cruzi was 15.6 µM; in the series with Leishmania infantum, over 64 µM. In addition, the CC50 at 72 h in series [1] was over 64 µM. In addition, the selectivity ratio in series [2] was over 4. The cytotoxic concentration (CC50) at 120 h in series [3] was over 64 µM.

As for `Nc1ncnc2c1c(CCc1ccccc1)nn2[C@@H]1O[C@H](CO)[C@@H](O)[C@H]1O`, the IC50 in the series on Trypanosoma cruzi is 52.3 µM; in the series on Leishmania infantum it was over 64 µM. Also, in series [1], the CC50 at 72 h was over 64 µM. For the same compound, in series [2], the selectivity ratio was over 1. Moreover, the CC50 at 120 h in series [3] is over 64 µM.

Turning to `Nc1ncnc2c1c(-c1cc(F)c(Cl)c(F)c1)nn2[C@@H]1O[C@H](CO)[C@@H](O)[C@H]1O`, the values for the IC50 in the series with Trypanosoma cruzi and with Leishmania infantum were 1.33 µM and over 64 µM, respectively. For the same compound, the CC50 at 72 h in series [1] is over 64 µM. Also, the selectivity ratio in series [2] is over 17. In series [3], the CC50 at 120 h is over 64 µM.

As to `Cc1cc(-c2nn([C@@H]3O[C@H](CO)[C@@H](O)[C@H]3O)c3ncnc(N)c23)ccc1Cl`, the half-maximal inhibitory concentration (IC50) was 0.81 µM with Trypanosoma cruzi and over 64 µM with Leishmania infantum. Moreover, in series [1], the CC50 at 72 h is over 64 µM. In series [2], the selectivity ratio is over 79. Further, the cytotoxic concentration (CC50) at 120 h in series [3] is over 64 µM.

`CC(C)c1nn([C@@H]2O[C@H](CO)[C@@H](O)[C@H]2O)c2ncnc(N)c12`: the IC50 in the series with Trypanosoma cruzi and with Leishmania infantum was over 64 µM throughout. Moreover, in series [1], the CC50 at 72 h stood at 10.6 µM. In addition, the selectivity ratio in series [2] was under 1. Also, the CC50 at 120 h in series [3] is over 64 µM.

These data come from ChEMBL document CHEMBL4811241, “Revisiting Pyrazolo[3,4-d]pyrimidine Nucleosides as Anti-Trypanosoma cruzi and Antileishmanial Agents” (J Med Chem, 2021).
